Source: ChEMBL document CHEMBL5724801, “EUbOPEN Chemogenomics Library - Multiplex” (2024)
Values joined by “and” are separate entries in the source; they are usually repeats but may differ in a detail not shown here. Equal values may be shown once.

Tested on: U2OS
Test: Multiplex assay against U2OS
Assay type: toxicity, cell-based
Settings: human
Procedure, shortened: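 Per cents of healthy-nucleus cells form the tubulin, mitochondrial-mass and membrane-permeability phenotype values. Live cells were stained at seeding with Hoechst33342, BioTracker Green Microtubule Cytoskeleton Dye, MitoTracker Red and Annexin V Alexa Fluor 680. After compound addition they were imaged on a CQ1 microscope at 37°C and 5% CO2, and CellPathfinder machine-learning gating split them into Hoechst high-intensity objects or normal cells, normal cells into healthy, pyknosed or fragmented nuclei, and pyknosed cells into mitotic or apoptotic.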

[1] = 12 h, 1 µM, compound concentration 1 uM
[2] = 12 h, 10 µM, compound concentration 10 uM
[3] = 24 h, 1 µM, compound concentration 1 uM
[4] = 24 h, 10 µM, compound concentration 10 uM
[5] = 48 h, 1 µM, compound concentration 1 uM
[6] = 48 h, 10 µM, compound concentration 10 uM

CC(/C=C1\SC(=S)N(CCCC(=O)Nc2ccc(C(=O)O)c(O)c2)C1=O)=C\c1ccccc1
Population Apoptotic (%) [1]: 94% and 100% | Population Fragmented Nuclei (%) [1]: 26% and 12% | Population Healthy Nuclei (%) [1]: 64% and 80% | Population Hoechst High Intensity Objects (%) [1]: 3% and 4% | Population Membrane Permeable-Phenotype (%) [1]: 4% and 3% | Population Mitochondria Different-Phenotype (%) [1]: 1% and 2% | Population Mitotic Cells (%) [1]: 5% and 0% | Population Normal (%) [1]: 96% and 95% | Population Pyknosed Nuclei (%) [1]: 8% and 7% | Population Tubulin-Different-Phenotype (%) [1]: 3% and 0% | Total Cell Count [1]: 205 and 133 | Population Apoptotic (%) [2]: 91% and 72% | Population Fragmented Nuclei (%) [2]: 28% and 16% | Population Healthy Nuclei (%) [2]: 61% and 72% | Population Hoechst High Intensity Objects (%) [2]: 3% and 0% | Population Membrane Permeable-Phenotype (%) [2]: 12% and 4% | Population Mitochondria Different-Phenotype (%) [2]: 2% and 1% | Population Normal (%) [2]: 96% and 100% | Population Pyknosed Nuclei (%) [2]: 9% and 10% | Population Tubulin-Different-Phenotype (%) [2]: 4% and 5% | Total Cell Count [2]: 241 and 101 | Population Apoptotic (%) [3]: 83% and 94% | Population Fragmented Nuclei (%) [3]: 25% and 9% | Population Healthy Nuclei (%) [3]: 64% and 79% | Population Hoechst High Intensity Objects (%) [3]: 3% and 1% | Population Membrane Permeable-Phenotype (%) [3]: 4% and 10% | Population Mitochondria Different-Phenotype (%) [3]: 1% | Population Normal (%) [3]: 96% and 98% | Population Pyknosed Nuclei (%) [3]: 10% | Population Tubulin-Different-Phenotype (%) [3]: 1% | Total Cell Count [3]: 247 and 177 | Population Apoptotic (%) [4]: 88% and 53% | Population Fragmented Nuclei (%) [4]: 26% and 16% | Population Healthy Nuclei (%) [4]: 64% and 72% | Population Hoechst High Intensity Objects (%) [4]: 2% and 0% | Population Membrane Permeable-Phenotype (%) [4]: 7% | Population Mitochondria Different-Phenotype (%) [4]: 3% and 6% | Population Normal (%) [4]: 97% and 100% | Population Pyknosed Nuclei (%) [4]: 8% and 11% | Population Tubulin-Different-Phenotype (%) [4]: 3% and 6% | Total Cell Count [4]: 298 and 111 | Population Apoptotic (%) [5]: 93% and 78% | Population Fragmented Nuclei (%) [5]: 16% and 11% | Population Healthy Nuclei (%) [5]: 74% and 79% | Population Hoechst High Intensity Objects (%) [5]: 2% and 3% | Population Membrane Permeable-Phenotype (%) [5]: 5% and 4% | Population Mitochondria Different-Phenotype (%) [5]: 1% and 3% | Population Normal (%) [5]: 97% and 96% | Population Pyknosed Nuclei (%) [5]: 8% and 9% | Population Tubulin-Different-Phenotype (%) [5]: 1% and 2% | Total Cell Count [5]: 368 and 253 | Population Apoptotic (%) [6]: 97% and 82% | Population Fragmented Nuclei (%) [6]: 19% and 16% | Population Healthy Nuclei (%) [6]: 68% and 73% | Population Hoechst High Intensity Objects (%) [6]: 2% and 1% | Population Membrane Permeable-Phenotype (%) [6]: 6% and 4% | Population Mitochondria Different-Phenotype (%) [6]: 2% and 1% | Population Normal (%) [6]: 97% and 98% | Population Pyknosed Nuclei (%) [6]: 12% and 10% | Population Tubulin-Different-Phenotype (%) [6]: 4% and 0% | Total Cell Count [6]: 396 and 170

Cc1sc2c(c1C)C(c1ccc(Cl)cc1)=N[C@@H](CC(=O)NCCCCCCCCNC(=O)COc1cccc3c1C(=O)N(C1CCC(=O)NC1=O)C3=O)c1nnc(C)n1-2 (stereo not given in full)
Population Apoptotic (%) [1]: 93% and 87% | Population Healthy Nuclei (%) [1]: 49% and 80% | Population Hoechst High Intensity Objects (%) [1]: 11% and 0% | Population Membrane Permeable-Phenotype (%) [1]: 9% and 5% | Population Mitochondria Different-Phenotype (%) [1]: 4% and 1% | Population Mitotic Cells (%) [1]: 6% and 12% | Population Normal (%) [1]: 88% and 99% | Population Pyknosed Nuclei (%) [1]: 6% and 5% | Population Tubulin-Different-Phenotype (%) [1]: 5% and 3% | Total Cell Count [1]: 269 and 136 | Population Apoptotic (%) [2]: 86% and 100% | Population Fragmented Nuclei (%) [2]: 31% and 19% | Population Healthy Nuclei (%) [2]: 55% and 75% | Population Hoechst High Intensity Objects (%) [2]: 5% and 0% | Population Mitochondria Different-Phenotype (%) [2]: 4% and 12% | Population Mitotic Cells (%) [2]: 13% and 0% | Population Normal (%) [2]: 94% and 99% | Population Pyknosed Nuclei (%) [2]: 13% and 4% | Population Tubulin-Different-Phenotype (%) [2]: 0% and 12% | Total Cell Count [2]: 233 and 117 | Population Apoptotic (%) [3]: 100% and 92% | Population Healthy Nuclei (%) [3]: 51% and 80% | Population Hoechst High Intensity Objects (%) [3]: 11% and 2% | Population Membrane Permeable-Phenotype (%) [3]: 8% and 5% | Population Mitochondria Different-Phenotype (%) [3]: 3% and 2% | Population Mitotic Cells (%) [3]: 0% and 7% | Population Normal (%) [3]: 88% and 97% | Population Pyknosed Nuclei (%) [3]: 6% and 7% | Population Tubulin-Different-Phenotype (%) [3]: 5% and 4% | Total Cell Count [3]: 297 and 174 | Population Apoptotic (%) [4]: 100% | Population Fragmented Nuclei (%) [4]: 34% and 27% | Population Healthy Nuclei (%) [4]: 53% and 65% | Population Hoechst High Intensity Objects (%) [4]: 8% and 0% | Population Mitochondria Different-Phenotype (%) [4]: 5% and 9% | Population Mitotic Cells (%) [4]: 0% | Population Normal (%) [4]: 91% and 99% | Population Pyknosed Nuclei (%) [4]: 12% and 7% | Total Cell Count [4]: 245 and 130 | Population Apoptotic (%) [5]: 91% and 90% | Population Fragmented Nuclei (%) [5]: 35% and 12% | Population Healthy Nuclei (%) [5]: 53% and 79% | Population Hoechst High Intensity Objects (%) [5]: 10% and 1% | Population Membrane Permeable-Phenotype (%) [5]: 6% and 4% | Population Mitochondria Different-Phenotype (%) [5]: 1% | Population Mitotic Cells (%) [5]: 8% and 9% | Population Normal (%) [5]: 89% and 98% | Population Pyknosed Nuclei (%) [5]: 10% and 7% | Population Tubulin-Different-Phenotype (%) [5]: 2% and 1% | Total Cell Count [5]: 353 and 270 | Population Apoptotic (%) [6]: 100% | Population Fragmented Nuclei (%) [6]: 36% and 25% | Population Healthy Nuclei (%) [6]: 51% and 70% | Population Hoechst High Intensity Objects (%) [6]: 7% and 2% | Population Membrane Permeable-Phenotype (%) [6]: 9% and 10% | Population Mitochondria Different-Phenotype (%) [6]: 4% | Population Mitotic Cells (%) [6]: 0% | Population Normal (%) [6]: 92% and 97% | Population Pyknosed Nuclei (%) [6]: 12% and 4% | Population Tubulin-Different-Phenotype (%) [6]: 4% and 7% | Total Cell Count [6]: 289 and 179

CC(=O)O[C@H]1C(=O)[C@@]2(C)[C@H]([C@H](OC(=O)c3ccccc3)[C@]3(O)C[C@H](OC(=O)[C@H](O)[C@@H](NC(=O)c4ccccc4)c4ccccc4)C(C)=C1C3(C)C)[C@]1(OC(C)=O)CO[C@@H]1C[C@@H]2O [PACLITAXEL]
Population Apoptotic (%) [2]: 64% and 71% | Population Fragmented Nuclei (%) [2]: 28% and 16% | Population Healthy Nuclei (%) [2]: 46% and 60% | Population Hoechst High Intensity Objects (%) [2]: 8% and 3% | Population Membrane Permeable-Phenotype (%) [2]: 23% and 10% | Population Mitochondria Different-Phenotype (%) [2]: 25% and 30% | Population Mitotic Cells (%) [2]: 35% and 28% | Population Normal (%) [2]: 91% and 96% | Population Pyknosed Nuclei (%) [2]: 24% and 23% | Population Tubulin-Different-Phenotype (%) [2]: 16% and 14% | Total Cell Count [2]: 200 and 94 | Population Apoptotic (%) [4]: 69% and 58% | Population Fragmented Nuclei (%) [4]: 33% and 25% | Population Healthy Nuclei (%) [4]: 36% and 48% | Population Hoechst High Intensity Objects (%) [4]: 4% | Population Membrane Permeable-Phenotype (%) [4]: 21% and 15% | Population Mitochondria Different-Phenotype (%) [4]: 44% and 34% | Population Mitotic Cells (%) [4]: 30% and 41% | Population Normal (%) [4]: 95% | Population Pyknosed Nuclei (%) [4]: 29% and 26% | Population Tubulin-Different-Phenotype (%) [4]: 13% and 18% | Total Cell Count [4]: 198 and 95 | Population Apoptotic (%) [6]: 76% and 70% | Population Fragmented Nuclei (%) [6]: 35% and 27% | Population Healthy Nuclei (%) [6]: 30% and 31% | Population Hoechst High Intensity Objects (%) [6]: 12% and 8% | Population Membrane Permeable-Phenotype (%) [6]: 27% and 14% | Population Mitochondria Different-Phenotype (%) [6]: 29% and 50% | Population Mitotic Cells (%) [6]: 23% and 29% | Population Normal (%) [6]: 87% and 91% | Population Pyknosed Nuclei (%) [6]: 33% and 41% | Population Tubulin-Different-Phenotype (%) [6]: 16% and 25% | Total Cell Count [6]: 203 and 98
